This is an account of results in ChEMBL document CHEMBL3525997, “Debrisoquine metabolism and CYP2D expression in marmoset liver microsomes” (Drug Metab Dispos, 2012).

Assay type in all cases: ADME, Callithrix jacchus
Series [1] is described as follows: Drug metabolism in marmoset liver microsomes assessed as 6,7-hydroxydebrisoquine formation at 500 uM after 180 mins by NMR analysis. The following applies: 3 h. The method, boiled down: (§1)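 Large-scale incubation to generate metabolites for structural identification. Pooled marmoset liver microsomal protein 4 mg/ml (batch 1), 6 mM NADPH, 50 mM Tris-HCl pH 7.69, total 35 ml. Reaction started with [14C]debrisoquine to a final concentration of 500 µM and incubated for 180 min.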

A short description of series [2]: Drug metabolism in marmoset liver microsomes assessed as 8-hydroxydebrisoquine formation at 500 uM after 180 mins by NMR analysis. To be noted: 3 h. The gist of the method: as §1
The nature of series [3]: Drug metabolism in marmoset liver microsomes assessed as 7-hydroxydebrisoquine formation at 500 uM after 180 mins by NMR analysis. The following applies: 3 h. The gist of the method: as §1
Series [4] is described as follows: Drug metabolism in marmoset liver microsomes assessed as 4-hydroxydebrisoquine formation at 500 uM after 180 mins by NMR analysis. To be noted: 3 h. The gist of the method: as §1
Series [5] in a line: Drug metabolism in marmoset liver microsomes assessed as 6-hydroxydebrisoquine formation at 500 uM after 180 mins by NMR analysis. To be noted: 3 h. The gist of the method: as §1
Series [6] can be described thus: Drug metabolism in marmoset liver microsomes assessed as 5-hydroxydebrisoquine formation at 500 uM after 180 mins by NMR analysis. To be noted: 3 h. The method, boiled down: as §1
The nature of series [7]: Drug metabolism in marmoset liver microsomes treated with [14C]debrisoquine at 500 uM after 180 mins by NMR analysis. To be noted: 3 h. The method, boiled down: as §1
Series [8] is described as follows: Drug metabolism in marmoset liver microsomes treated with [14C]debrisoquine at 500 uM after 120 mins by radio-HPLC chromatography. To be noted: 2 h. The gist of the method:
(§2)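 Pooled male marmoset liver microsomes (5 mg/ml, batch 1) incubated with [14C]debrisoquine 500 µM, NADPH 6 mM, Tris-HCl 50 mM pH 7.69, 37°C, 120 min. Protein precipitated, supernatant injected on C18 reversed-phase HPLC with 10 mM TFA/acetonitrile linear gradient over 40 min. Detection by UV at 211 nm, radioactivity flow detector, and ESI+ LC-MS/MS with product ion spectra.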

Series [9] in a line: Drug metabolism in marmoset liver microsomes treated with [14C]debrisoquine at 500 uM after 120 mins by LC/MS/MS analysis. The following applies: 2 h. The gist of the method:
as §2

Series [10] is described as follows: Drug metabolism in marmoset liver microsomes assessed as metabolite MF-1 formation at 500 uM after 120 mins by LC/MS/MS analysis. To be noted: 2 h. The method, boiled down: as §2
Series [11] in a line: Drug metabolism in marmoset liver microsomes assessed as 4-hydroxydebrisoquine formation at 500 uM after 120 mins by LC/MS/MS analysis. The following applies: 2 h. The gist of the method: as §2
Series [12] is described as follows: Drug metabolism in marmoset liver microsomes assessed as 4-hydroxydebrisoquine formation at 500 uM after 120 mins by radio-HPLC chromatography. The following applies: 2 h. The gist of the method:
as §2

A short description of series [13]: Drug metabolism in marmoset liver microsomes assessed as metabolite MF-3 formation at 500 uM after 120 mins by LC/MS/MS analysis. To be noted: 2 h. The gist of the method:
as §2

Series [14] in a line: Drug metabolism in marmoset liver microsomes assessed as metabolite MF-1 formation at 500 uM after 120 mins by radio-HPLC chromatography. To be noted: 2 h. The method, boiled down: as §2
The nature of series [15]: Drug metabolism in marmoset liver microsomes assessed as metabolite MF-3 formation at 500 uM after 120 mins by radio-HPLC chromatography. To be noted: 2 h. The method, boiled down: as §2

On to `N=C(N)N1CCc2ccccc2C1.O=S(=O)(O)O`, for which the Drug metabolism entry in [1], in series [2], in [3], in series [4], in [5] and in [6] was “metabolite_detected” throughout.
In the case of `N=C(N)N1Cc2ccccc2C(O)C1` (stereo not given), the Drug metabolism result in series [7], in series [8] and in [9] was “metabolite_detected” throughout.
In the case of `N=C(N)N1CCc2cccc(O)c2C1`, the Drug metabolism result in series [7] is listed as “metabolite_detected”.
The same measure, in the same setting: then `N=C(N)N1CCc2cc(O)c(O)cc2C1`, with “metabolite_detected”; and `N=C(N)N1CCc2c(O)cccc2C1`, with “metabolite_detected”; and `N=C(N)N1CCc2cc(O)ccc2C1`, with “metabolite_detected”.
As to `N=C(N)N1CCc2ccc(O)cc2C1`, the Drug metabolism result in series [7] is “metabolite_detected”.
As to `N=[14C](N)N1CCc2ccccc2C1`, the Drug metabolism result in [10], in series [11], in series [12], in series [13], in series [14] and in series [15] was “metabolite_detected” in each case.
